In ChEMBL document CHEMBL1139299, “Facilitated phospholipid translocation in vesicles and nucleated cells using synthetic small molecule scramblases” (Bioorg Med Chem, 2009) one finds CC50 and Activity data, which are given here for 16 compounds.

Assay type in all cases: functional
One assay relates to Jurkat. Description: Cytotoxicity against human Jurkat cells by MTT assay. The settings on record: read-out: LD50 (the source's name). The method in brief: (§1)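 Cells (Jurkat and LNCaP grown in RPMI with 10% FBS) were seeded at ≥5 × 10^4 cells/mL, dosed from DMSO stock for 24 h, then given fresh medium plus MTT (Jurkat pelleted first). After 4 h, SDS in 0.01 M HCl was added for 18 h at 37°C. A570 was read. % living cells was calculated against a no-cell blank and a DMSO-only control, and LD50 was reported.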

The test system of assay [1] is PC-3. The assay is described as follows: Cytotoxicity against human PC3 cells by MTT assay. Particulars: read-out: LD50 (the source's name). The method in brief: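 PC3 cells grown in Ham's F-12K with 10% FBS were seeded at ≥5 × 10^4 cells/mL, dosed from DMSO stock for 24 h, then given fresh growth medium plus MTT for 4 h. SDS in 0.01 M HCl was added for 18 h at 37°C, 5% CO2. A570 was read. % living cells was calculated against a no-cell blank and a DMSO-only control, and LD50 was reported.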

Another assay has as its system LNCaP. Description: Cytotoxicity against human LNCAP cells by MTT assay. The settings on record: read-out: LD50 (the source's name). In a few lines:
as §1

The subject of assay [2] is PC-3. Description: Induction of endogenous phospholipidserine distribution in human PC3 cells at 100 uM by Annexin-V-FITC. The method in brief: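 PC3 cells detached with trypsin at 90% confluency and resuspended in TES buffer (5 mM TES, 100 mM NaCl, pH 7.4) at 1 × 10^5 cells/mL. Scramblase added from DMSO stock, 100 μM final, 2 h at 37°C, 5% CO2. Pelleted, resuspended in binding buffer, stained 15 min at 37°C with Annexin V-FITC plus 7AAD (500 ng/mL) to exclude necrotic cells. Annexin-positive fraction read by flow cytometry; three independent experiments.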

Each structure is given as a SMILES string.

For `CC(=O)c1ccc(NC(=O)NCCN(CCNS(=O)(=O)c2ccc(C)cc2)CCNS(=O)(=O)c2ccc(C)cc2)cc1`, the CC50 in the assay on Jurkat, in the assay with PC-3 [1] and with LNCaP was > 100 µM each time.

Regarding `Cc1ccc(S(=O)(=O)NCCN(CCNC(=O)Nc2ccc(C(F)(F)F)cc2)CCNS(=O)(=O)c2ccc(C)cc2)cc1`, the CC50 in the assay with Jurkat, in the assay on PC-3 [1] and with LNCaP was > 100 µM in each case.

As to `Cc1ccc(S(=O)(=O)NCCN(CCNC(=O)[C@H](N)Cc2ccccc2)CCNS(=O)(=O)c2ccc(C)cc2)cc1`, the results for the CC50 with Jurkat, with PC-3 [1] and in the assay with LNCaP were 25 µM, 15 µM and 40 µM, respectively.

Take `Cc1ccc(S(=O)(=O)NCCN(CCNC(=O)Nc2ccc(Oc3ccccc3)cc2)CCNS(=O)(=O)c2ccc(C)cc2)cc1`: the CC50 with Jurkat, in the assay with PC-3 [1] and with LNCaP was > 100 µM throughout.

As to `Cc1ccc(S(=O)(=O)NCCN(CCNC(=O)Nc2ccc(OC(F)(F)F)cc2)CCNS(=O)(=O)c2ccc(C)cc2)cc1`, the CC50 with Jurkat, in the assay with PC-3 [1] and in the assay on LNCaP was > 100 µM each time.

`Cc1ccc(S(=O)(=O)NCCN(CCNC(=O)Nc2ccccc2)CCNS(=O)(=O)c2ccc(C)cc2)cc1`: the CC50 in the assay on Jurkat, in the assay with PC-3 [1] and in the assay on LNCaP was > 100 µM throughout. For the same compound, the Activity in the assay with PC-3 [2] was < 5%.

Regarding `Cc1ccc(S(=O)(=O)NCCN(CCNC(=O)Nc2ccc(Cl)cc2)CCNS(=O)(=O)c2ccc(C)cc2)cc1`, the CC50 in the assay with Jurkat, in the assay on PC-3 [1] and in the assay on LNCaP was > 100 µM throughout.

On to `Cc1ccc(NC(=O)NCCN(CCNS(=O)(=O)c2ccc(C)cc2)CCNS(=O)(=O)c2ccc(C)cc2)cc1`, for which the CC50 in the assay on Jurkat, in the assay on PC-3 [1] and with LNCaP was > 100 µM throughout.

For the compound `Cc1ccc(S(=O)(=O)NCCN(CCNC(=O)Nc2ccc(Br)cc2)CCNS(=O)(=O)c2ccc(C)cc2)cc1`, the CC50 in the assay on Jurkat, in the assay with PC-3 [1] and in the assay with LNCaP was > 100 µM each time.

With `COc1ccc(NC(=O)NCCN(CCNS(=O)(=O)c2ccc(C)cc2)CCNS(=O)(=O)c2ccc(C)cc2)cc1`, the CC50 in the assay on Jurkat, in the assay with PC-3 [1] and in the assay on LNCaP was > 100 µM each time.

In the case of `Cc1ccc(S(=O)(=O)NCCN(CCNC(=S)Nc2ccc(Cl)cc2)CCNS(=O)(=O)c2ccc(C)cc2)cc1`, the CC50 was 15 µM with Jurkat, 25 µM in the assay on PC-3 [1] and 15 µM with LNCaP.

Take `Cc1ccc(S(=O)(=O)NCCN(CCNC(=O)Nc2ccc(C(C)(C)C)cc2)CCNS(=O)(=O)c2ccc(C)cc2)cc1`: the CC50 in the assay with Jurkat, in the assay with PC-3 [1] and with LNCaP was > 100 µM throughout.

Regarding `Cc1ccc(S(=O)(=O)NCCN(CCNC(=O)Nc2ccc([N+](=O)[O-])cc2)CCNS(=O)(=O)c2ccc(C)cc2)cc1`, the CC50 with Jurkat, in the assay on PC-3 [1] and in the assay with LNCaP was > 100 µM in each case. In the assay with PC-3 [2], the Activity is < 5%.

In the case of `Cc1ccc(S(=O)(=O)NCCN(CCNC(=O)Nc2ccc(C(C)C)cc2)CCNS(=O)(=O)c2ccc(C)cc2)cc1`, the CC50 with Jurkat, with PC-3 [1] and with LNCaP was > 100 µM in each case. Moreover, the Activity with PC-3 [2] was < 5%.

As for `Cc1ccc(S(=O)(=O)NCCN(CCNC(=O)Nc2ccc(C#N)cc2)CCNS(=O)(=O)c2ccc(C)cc2)cc1`, the CC50 in the assay on Jurkat, in the assay with PC-3 [1] and with LNCaP was > 100 µM each time.

On to `Cc1ccc(S(=O)(=O)NCCN(CCNCc2ccccc2)CCNS(=O)(=O)c2ccc(C)cc2)cc1`, for which the CC50 was found to be 25 µM in the assay with Jurkat, 25 µM with PC-3 [1] and 40 µM in the assay on LNCaP.
